Source: ChEMBL document CHEMBL1152489, “Synthesis and biological evaluation of a novel series of 1,5-benzothiazepine derivatives as potential antimicrobial agents” (2009)
The source made the active and inactive calls. The rule behind the calls is not given here.

Experiments:
[1] = tested on: Staphylococcus epidermidis; assay: Antibacterial activity against Staphylococcus epidermidis ATCC 26069 at 30 ug/disk after 24 hrs by disk diffusion method; format: functional; conditions: ATCC 26069, 24 h, read-out: IZ
Summary of the method: (§1)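 Disc diffusion: sterile 6 mm paper discs impregnated with compound dissolved in DMSO, placed on the surface of medium inoculated with the microorganism; DMSO-only discs served as controls. Plates were incubated at 37 °C for 24 h. Growth-inhibition zone diameter (mm) was read and averaged over three trials.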

Escherichia coli [2] = assay: Antibacterial activity against Escherichia coli ATCC 44752 at 30 ug/disk after 24 hrs by disk diffusion method; format: functional; conditions: ATCC 44752, 24 h, read-out: IZ; summary of the method: as §1
Staphylococcus aureus [3] = assay: Antibacterial activity against Staphylococcus aureus ATCC 25923 at 30 ug/disk after 24 hrs by disk diffusion method; format: functional; conditions: ATCC 25923, 24 h, read-out: IZ; summary of the method: as §1
Candida albicans [4] = assay: Antifungal activity against Candida albicans ATCC 10231 at 200 ug/disk after 24 hrs by disk diffusion method; format: functional; conditions: for zone of inhibition at 200 µg/disc: ATCC 10231, 24 h, read-out: IZ
Summary of the method: (§2)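 Disk diffusion on media seeded with the organism. Sterile paper discs (6 mm) carried test compound dissolved in DMSO at 12.5, 50, 100 or 200 µg/disc. DMSO-only discs served as controls. Plates were incubated 24 h at 37 °C. The read-out is the growth-inhibition zone diameter in mm, averaged over three trials (±1 mm).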

Candida albicans [5] = assay: Antifungal activity against Candida albicans ATCC 10231 at 50 ug/disk after 24 hrs by disk diffusion method; format: functional; conditions: for zone of inhibition at 50 µg/disc: ATCC 10231, 24 h, read-out: IZ; summary of the method: as §2
[6] = tested on: Staphylococcus epidermidis; assay: Antibacterial activity against Staphylococcus epidermidis ATCC 26069 at 100 ug/disk after 24 hrs by disk diffusion method; format: functional; conditions: for zone of inhibition at 100 µg/disc: ATCC 26069, 24 h, read-out: IZ; summary of the method: as §2
Staphylococcus aureus [7] = assay: Antibacterial activity against Staphylococcus aureus ATCC 25923 at 100 ug/disk after 24 hrs by disk diffusion method; format: functional; conditions: for zone of inhibition at 100 µg/disc: ATCC 25923, 24 h, read-out: IZ; summary of the method: as §2
Staphylococcus aureus [8] = assay: Antibacterial activity against Staphylococcus aureus ATCC 25923 after 24 hrs by disk diffusion method; format: functional, organism-based; summary of the method: as §2
Candida albicans [9] = assay: Antifungal activity against Candida albicans ATCC 10231 at <12.5 ug/disk after 24 hrs by disk diffusion method; format: functional, organism-based; summary of the method: as §2
[10] = tested on: Staphylococcus epidermidis; assay: Antibacterial activity against Staphylococcus epidermidis ATCC 26069 at 200 ug/disk after 24 hrs by disk diffusion method; format: functional; conditions: for zone of inhibition at 200 µg/disc: ATCC 26069, 24 h, read-out: IZ; summary of the method: as §2
Staphylococcus aureus [11] = assay: Antibacterial activity against Staphylococcus aureus ATCC 25923 at 50 ug/disk after 24 hrs by disk diffusion method; format: functional; conditions: for zone of inhibition at 50 µg/disc: ATCC 25923, 24 h, read-out: IZ; summary of the method: as §2
[12] = tested on: Staphylococcus epidermidis; assay: Antibacterial activity against Staphylococcus epidermidis ATCC 26069 after 24 hrs by disk diffusion method; format: functional, organism-based; summary of the method: as §2
Staphylococcus aureus [13] = assay: Antibacterial activity against Staphylococcus aureus ATCC 25923 at 200 ug/disk after 24 hrs by disk diffusion method; format: functional; conditions: for zone of inhibition at 200 µg/disc: ATCC 25923, 24 h, read-out: IZ; summary of the method: as §2
Candida albicans [14] = assay: Antifungal activity against Candida albicans ATCC 10231 at 100 ug/disk after 24 hrs by disk diffusion method; format: functional; conditions: for zone of inhibition at 100 µg/disc: ATCC 10231, 24 h, read-out: IZ; summary of the method: as §2
Staphylococcus aureus [15] = assay: Antibacterial activity against Staphylococcus aureus ATCC 25923 at <12.5 ug/disk after 24 hrs by disk diffusion method; format: functional, organism-based; summary of the method: as §2
[16] = tested on: Staphylococcus epidermidis; assay: Antibacterial activity against Staphylococcus epidermidis ATCC 26069 at 50 ug/disk after 24 hrs by disk diffusion method; format: functional; conditions: for zone of inhibition at 50 µg/disc: ATCC 26069, 24 h, read-out: IZ; summary of the method: as §2
Escherichia coli [17] = assay: Antibacterial activity against Escherichia coli ATCC 44752 at 200 ug/disk after 24 hrs by disk diffusion method; format: functional, organism-based; summary of the method: as §2
Candida albicans [18] = assay: Antifungal activity against Candida albicans ATCC 10231 after 24 hrs by disk diffusion method; format: functional, organism-based; summary of the method: as §2
Escherichia coli [19] = assay: Antibacterial activity against Escherichia coli ATCC 44752 at 50 ug/disk after 24 hrs by disk diffusion method; format: functional, organism-based; summary of the method: as §2
[20] = tested on: Staphylococcus epidermidis; assay: Antibacterial activity against Staphylococcus epidermidis ATCC 26069 at <12.5 ug/disk after 24 hrs by disk diffusion method; format: functional, organism-based; summary of the method: as §2
Escherichia coli [21] = assay: Antibacterial activity against Escherichia coli ATCC 44752 at 100 ug/disk after 24 hrs by disk diffusion method; format: functional, organism-based; summary of the method: as §2
Candida albicans [22] = assay: Antifungal activity against Candida albicans ATCC 10231 at 25 ug/disk after 24 hrs by disk diffusion method; format: functional; conditions: ATCC 10231, 24 h, read-out: IZ; summary of the method: as §1

SMILES | zone of inhibition at 200 µg/disc (Candida albicans [4]) [mm] | zone of inhibition at 50 µg/disc (Candida albicans [5]) [mm] | zone of inhibition at 100 µg/disc [6] [mm] | zone of inhibition at 100 µg/disc (Staphylococcus aureus [7]) [mm] | zone of inhibition at 200 µg/disc [10] [mm] | zone of inhibition at 50 µg/disc (Staphylococcus aureus [11]) [mm] | zone of inhibition at 200 µg/disc (Staphylococcus aureus [13]) [mm] | zone of inhibition at 100 µg/disc (Candida albicans [14]) [mm] | zone of inhibition at 50 µg/disc [16] [mm] | inhibition zone (IZ) (Escherichia coli [17]) | inhibition zone (IZ) (Escherichia coli [19]) | inhibition zone (IZ) (Escherichia coli [21]) | also measured
CN[C@H](CC(C)C)C(=O)N[C@H]1C(=O)N[C@@H](CC(N)=O)C(=O)N[C@H]2C(=O)N[C@H]3C(=O)N[C@H](C(=O)N[C@H](C(=O)O)c4cc(O)cc(O)c4-c4cc3ccc4O)[C@H](O)c3ccc(c(Cl)c3)Oc3cc2cc(c3O[C@@H]2O[C@H](CO)[C@@H](O)[C@H](O)[C@H]2O[C@H]2C[C@](C)(N)[C@H](O)[C@H](C)O2)Oc2ccc(cc2Cl)[C@H]1O [VANCOMYCIN] |  |  |  |  |  |  |  |  |  |  |  |  | zone of inhibition at 30 µg/disc [1]: 18 mm; zone of inhibition at 30 µg/disc (Escherichia coli [2]): 8 mm; zone of inhibition at 30 µg/disc (Staphylococcus aureus [3]): 18 mm
CC(=O)C1=C(C)Nc2ccccc2SC1c1ccc(Cl)cc1 (stereo unspecified) | 24 | 18 | 17 | 14 | 19 | 12 | 15 | 21 | 17 | inactive | inactive | inactive | Activity (Staphylococcus aureus [8]): Dose-dependent effect; Activity (Candida albicans [9]): inactive; Activity [12]: Dose-dependent effect; Activity (Staphylococcus aureus [15]): inactive; Activity (Candida albicans [18]): Dose-dependent effect; Activity [20]: inactive
CCOC(=O)C1C(C)=Nc2ccccc2SC1c1ccc(O)cc1 (stereo unspecified) | 30 | 14 | 16 | 15 | 20 | 7 | 18 | 24 | 10 | inactive | inactive | inactive | Activity (Staphylococcus aureus [8]): Dose-dependent effect; Activity (Candida albicans [9]): inactive; Activity [12]: Dose-dependent effect; Activity (Staphylococcus aureus [15]): inactive; Activity (Candida albicans [18]): Dose-dependent effect; Activity [20]: inactive
CC(=O)C1=C(C)Nc2ccccc2SC1c1ccccc1[N+](=O)[O-] (stereo unspecified) | 16 | 11 | 9 | 11 | 10 | 8 | 12 | 13 | 7 | inactive | inactive | inactive | 
CCOC(=O)C1=C(C)Nc2ccccc2SC1c1ccc([N+](=O)[O-])cc1 (stereo unspecified) | 7 |  |  | 6.5 |  |  | 7 | 6.5 |  | inactive | inactive | inactive | inhibition zone (IZ) (Candida albicans [5]): inactive; inhibition zone (IZ) [6]: inactive; inhibition zone (IZ) [10]: inactive; inhibition zone (IZ) (Staphylococcus aureus [11]): inactive; inhibition zone (IZ) [16]: inactive
OC(Cn1cncn1)(Cn1cncn1)c1ccc(F)cc1F [FLUCONAZOLE] |  |  |  |  |  |  |  |  |  |  |  |  | zone of inhibition at 25 µg/disc (Candida albicans [22]): 23 mm
CC(=O)C1=C(C)Nc2ccccc2SC1c1ccc([N+](=O)[O-])cc1 (stereo unspecified) | 20 | 16 | 12 | 12 | 13 | 10 | 13 | 18 | 10 | inactive | inactive | inactive | 
CC(=O)C1=C(C)Nc2cc(Cl)ccc2SC1c1ccc(F)cc1 (stereo unspecified) | 10 | 8 | 8 | 9 | 8 | 8 | 9 | 9 | 7 | inactive | inactive | inactive | 
CCOC(=O)C1=C(C)Nc2ccccc2SC1c1ccc(C)cc1 (stereo unspecified) |  |  |  |  |  |  |  |  |  | inactive | inactive | inactive | inhibition zone (IZ) (Candida albicans [4]): inactive; inhibition zone (IZ) (Candida albicans [5]): inactive; inhibition zone (IZ) [6]: inactive; inhibition zone (IZ) (Staphylococcus aureus [7]): inactive; inhibition zone (IZ) [10]: inactive; inhibition zone (IZ) (Staphylococcus aureus [11]): inactive; inhibition zone (IZ) (Staphylococcus aureus [13]): inactive; inhibition zone (IZ) (Candida albicans [14]): inactive; inhibition zone (IZ) [16]: inactive
CC(=O)C1=C(C)Nc2ccccc2SC1c1ccc(C)cc1 (stereo unspecified) | 23 | 16 | 7 | 9 | 7 | 7 | 10 | 16 | 7 | inactive | inactive | inactive | 
CC(=O)C1=C(C)Nc2ccccc2SC1c1ccc(O)cc1 (stereo unspecified) | 17 | 15 | 11 | 9.5 | 12 | 7 | 10 | 17 | 11 | inactive | inactive | inactive | 
COc1ccc(C2Sc3ccccc3NC(C)=C2C(C)=O)cc1 (stereo unspecified) | 11 | 8 | 7 | 7 | 10 | 6.5 | 10 | 9 |  | inactive | inactive | inactive | inhibition zone (IZ) [16]: inactive
